Results published in publication PMC6039301 (Journal of medicinal chemistry, 2017).
Entries after “also recorded” stand apart in the source; their conditions may differ.

Tests used:
[1] = test system: ER-positive MCF-7 breast cancer cells; assay: Cell proliferation assay; assay type: cell-based; conditions: for IC50: Homo sapiens, MCF7, read-out: IC50 antiproliferative activity; for Cell proliferation (CP), percent of vehicle control (antiproliferative efficacy): MCF-7, 3 μM, 6 days, maximum suppression ca. 20%
[2] = test system: ERα levels in MCF-7 breast cancer cells; assay: In-cell western assay for ERα level; assay type: cell-based; conditions: MCF-7, 3 μM, 24 h
Summary of the method: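 MCF-7 cells seeded at 3000 cells/well, exposed to test compound at a single 3 μM concentration for 24 h. Cells fixed in 4% formaldehyde, permeabilized with 0.1% Triton X-100, blocked, then probed overnight at 4 °C with rabbit anti-ERα (HC-20). IRDye 800 secondary and Cell Tag 700 were used, with ERα signal normalized to Cell Tag. Reported as percent of vehicle; mean of ≥3 independent experiments.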

ERα levels = assay: Western blot analysis of ERα; assay type: cell-based; conditions: 3×10^−6 M, 24 h (Figure 6B)
Summary of the method: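 Cells treated 24 h with test compound at 3×10−10, 3×10−8 or 3×10−6 M; E2 (1×10−8 M) and tamoxifen (3×10−6 M) were reference treatments. Whole-cell extracts made with protease and phosphatase inhibitors, separated on 10% SDS-PAGE and transferred to nitrocellulose. Probed for ERα (F10 antibody) and β-actin. Band levels expressed as percent of vehicle.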

[3] = molecular target: T1, full-length human estrogen receptor alpha (ERα) (Homo sapiens, UniProt P03372); conditions: cited from earlier work
T1 sequence (P03372 1-595): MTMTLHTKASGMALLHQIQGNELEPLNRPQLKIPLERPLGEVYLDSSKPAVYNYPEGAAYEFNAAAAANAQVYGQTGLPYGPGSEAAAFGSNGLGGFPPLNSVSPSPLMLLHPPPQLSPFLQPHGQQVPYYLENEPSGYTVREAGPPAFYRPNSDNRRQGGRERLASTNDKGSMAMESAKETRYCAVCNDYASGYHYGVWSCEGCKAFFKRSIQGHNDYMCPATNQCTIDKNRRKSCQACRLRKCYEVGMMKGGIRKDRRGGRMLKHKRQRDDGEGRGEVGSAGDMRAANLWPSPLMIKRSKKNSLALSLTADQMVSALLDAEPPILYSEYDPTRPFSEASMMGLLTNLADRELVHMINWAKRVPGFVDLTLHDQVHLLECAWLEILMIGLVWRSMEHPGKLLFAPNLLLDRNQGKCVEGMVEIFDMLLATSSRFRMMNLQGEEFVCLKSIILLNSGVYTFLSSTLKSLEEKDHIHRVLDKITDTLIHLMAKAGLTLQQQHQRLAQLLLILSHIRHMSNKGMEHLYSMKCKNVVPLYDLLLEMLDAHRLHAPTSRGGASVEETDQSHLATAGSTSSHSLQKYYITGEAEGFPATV

`O=C(O)/C=C/c1ccc(C(=C2C3CC4CC(C3)CC2C4)c2ccc(O)cc2)cc1` [Compound 5, (E)-3-(4-(((1r,3r,5R,7S)-Adamantan-2-ylidene)(4-hydroxyphenyl)methyl)phenyl)acrylic acid] showed an IC50 [1] of 31 nM.

With `CCCCCC(=O)/C=C/c1ccc(C(=C2C3CC4CC(C3)CC2C4)c2ccc(O)cc2)cc1` [Compound 6, (E)-1-(4-(((1r,3r,5R,7S)-Adamantan-2-ylidene)(4-hydroxyphenyl)methyl)phenyl)oct-1-en-3-one] the “Cell proliferation (CP), percent of vehicle control (antiproliferative efficacy)” value (“Cell proliferation (CP), percent” for short) [1] was “some efficacy” and the “ERα level, percent of vehicle control (ERα downregulating efficacy)” value (shortened to “ERα level, percent of vehicle control”) [2] was “some efficacy”.

With `COC(=O)/C=C/c1ccc(C(=C2C3CC4CC(C3)CC2C4)c2ccc(O)cc2)cc1` [Compound 7, Methyl (E)-3-(4-(((1r,3r,5R,7S)-Adamantan-2-ylidene)(4-hydroxyphenyl)methyl)phenyl) acrylate] the “Cell proliferation (CP), percent” value [1] was “no anti-proliferative activity”.

In the case of `CCCCOC(=O)/C=C/c1ccc(C(=C2C3CC4CC(C3)CC2C4)c2ccc(O)cc2)cc1` [Compound 9, Butyl (E)-3-(4-(((1r,3r,5R,7S)-Adamantan-2-ylidene)(4-hydroxyphenyl)methyl)phenyl) acrylate], the “ERα level, percent of vehicle control” value [2] is reported as “good to very good”.

For `CC(C)CCCCCOC(=O)/C=C/c1ccc(C(=C2C3CC4CC(C3)CC2C4)c2ccc(O)cc2)cc1` [Compound 10, 6-Methylheptyl (E)-3-(4-(((1r,3r,5R,7S)-Adamantan-2-ylidene)(4-hydroxyphenyl)methyl)phenyl)acrylate], the “Cell proliferation (CP), percent” value [1] was “no anti-proliferative activity” and the “ERα level, percent of vehicle control” value [2] was “good to very good”.

With `O=C(/C=C/c1ccc(C(=C2C3CC4CC(C3)CC2C4)c2ccc(O)cc2)cc1)OCCCCO` [Compound 13, 4-Hydroxybutyl (E)-3-(4-(((1r,3r,5R,7S)-Adamantan-2-ylidene)(4-hydroxyphenyl)methyl)phenyl)acrylate] the “ERα level, percent of vehicle control” value [2] was “good to very good”.

In the case of `N#C/C=C/c1ccc(C(=C2C3CC4CC(C3)CC2C4)c2ccc(O)cc2)cc1` [Compound 14, (E)-3-(4-(((1r,3r,5R,7S)-Adamantan-2-ylidene)(4-hydroxyphenyl)methyl)phenyl) acrylonitrile], the “Cell proliferation (CP), percent” value [1] is reported as “matching that of vehicle control; also recorded: no anti-proliferative activity” and the “ERα level, percent of vehicle control” value [2] is reported as “very effective”.

For `CCCNS(=O)(=O)/C=C/c1ccc(C(=C2C3CC4CC(C3)CC2C4)c2ccc(O)cc2)cc1` [Compound 15, (E)-2-(4-(((1r,3r,5R,7S)-Adamantan-2-ylidene)(4-hydroxyphenyl)methyl)phenyl)-N-propylethene-1-sulfonamide], the “Cell proliferation (CP), percent” value [1] was “only modest” and the “ERα level, percent of vehicle control” value [2] was “only modest”.

In the case of `NC(=O)/C=C/c1ccc(C(=C2C3CC4CC(C3)CC2C4)c2ccc(O)cc2)cc1` [Compound 16, (E)-3-(4-(((1r,3r,5R,7S)-Adamantan-2-ylidene)(4-hydroxyphenyl)methyl)phenyl)acrylamide], the “Cell proliferation (CP), percent” value [1] is reported as “Least good” and the “ERα level, percent of vehicle control” value [2] is reported as “Least good”.

In the case of `CCCCNC(=O)/C=C/c1ccc(C(=C2C3CC4CC(C3)CC2C4)c2ccc(O)cc2)cc1` [Compound 18, (E)-3-(4-(((1r,3r,5R,7S)-Adamantan-2-ylidene)(4-hydroxyphenyl)methyl)phenyl)-N-butylacrylamide], the “Cell proliferation (CP), percent” value [1] is reported as “good efficacies” and the “ERα level, percent of vehicle control” value [2] is reported as “good efficacies”.

With `O=C(/C=C/c1ccc(C(=C2C3CC4CC(C3)CC2C4)c2ccc(O)cc2)cc1)NCCO` [Compound 20, (E)-3-(4-(((1r,3r,5R,7S)-Adamantan-2-ylidene)(4-hydroxyphenyl)methyl)phenyl)-N-(2-hydroxyethyl)acrylamide] the IC50 [1] was 2.4 nM, the “Cell proliferation (CP), percent” value [1] was “impressive efficacies” and the “ERα level, percent of vehicle control” value [2] was “impressive efficacies”.

With `O=C(/C=C/c1ccc(C(=C2C3CC4CC(C3)CC2C4)c2ccc(O)cc2)cc1)NCCCO` [Compound 21, (E)-3-(4-(((1r,3r,5R,7S)-Adamantan-2-ylidene)(4-hydroxyphenyl)methyl)phenyl)-N-(3-hydroxypropyl)acrylamide] the IC50 [1] was 1.9 nM, the “Cell proliferation (CP), percent” value [1] was “equivalent to that of the parent acid 5; also recorded: comparable to that of fulvestrant” and the “ERα level, percent of vehicle control” value [2] was “good and similar to that of the parent 5; also recorded: comparable to that of fulvestrant”.

In the case of `O=C(/C=C/c1ccc(C(=C2C3CC4CC(C3)CC2C4)c2ccc(O)cc2)cc1)NCCCCCO` [Compound 23, (E)-3-(4-(((1r,3r,5R,7S)-Adamantan-2-ylidene)(4-hydroxyphenyl)methyl)phenyl)-N-(5-hydroxypentyl)acrylamide], the IC50 [1] is reported as 10 nM, the “Cell proliferation (CP), percent” value [1] is reported as “equivalent to that of the parent acid 5” and the “ERα level, percent of vehicle control” value [2] is reported as “good and similar to that of the parent 5”.

In the case of `NCCNC(=O)/C=C/c1ccc(C(=C2C3CC4CC(C3)CC2C4)c2ccc(O)cc2)cc1` [Compound 24, (E)-3-(4-(((1r,3r,5R,7S)-Adamantan-2-ylidene)(4-hydroxyphenyl)methyl)phenyl)-N-(2-aminoethyl)acrylamide], the IC50 [1] is reported as 10 nM.

With `NCCCNC(=O)/C=C/c1ccc(C(=C2C3CC4CC(C3)CC2C4)c2ccc(O)cc2)cc1` [Compound 25, (E)-3-(4-(((1r,3r,5R,7S)-Adamantan-2-ylidene)(4-hydroxyphenyl)methyl)phenyl)-N-(3-aminopropyl)acrylamide] the “ERα level, percent of vehicle control” value [2] was “good”.

With `NCCCCNC(=O)/C=C/c1ccc(C(=C2C3CC4CC(C3)CC2C4)c2ccc(O)cc2)cc1` [Compound 26, (E)-3-(4-(((1r,3r,5R,7S)-Adamantan-2-ylidene)(4-hydroxyphenyl)methyl)phenyl)-N-(4-aminobutyl)acrylamide] the “ERα level, percent of vehicle control” value [2] was “good”.

With `O=C(/C=C/c1ccc(C(=C2C3CC4CC(C3)CC2C4)c2ccc(O)cc2)cc1)NCC(F)(F)F` [Compound 28, (E)-3-(4-(((1r,3r,5R,7S)-Adamantan-2-ylidene)(4-hydroxyphenyl)methyl)phenyl)-N-(2,2,2-trifluoroethyl)acrylamide] the “Cell proliferation (CP), percent” value [1] was “Least good” and the “ERα level, percent of vehicle control” value [2] was “Least good”.

In the case of `CCCCN(C)C(=O)/C=C/c1ccc(C(=C2C3CC4CC(C3)CC2C4)c2ccc(O)cc2)cc1` [Compound 29, (E)-3-(4-(((1r,3r,5R,7S)-Adamantan-2-ylidene)(4-hydroxyphenyl)methyl)phenyl)-N-butyl-N-methylacrylamide], the “Cell proliferation (CP), percent” value [1] is reported as “very poor efficacies” and the “ERα level, percent of vehicle control” value [2] is reported as “very poor efficacies”.

For `O=C(/C=C/c1ccc(C(=C2C3CC4CC(C3)CC2C4)c2ccc(O)cc2)cc1)N(CCO)CCO` [Compound 31, (E)-3-(4-(((1r,3r,5R,7S)-Adamantan-2-ylidene)(4-hydroxyphenyl)methyl)phenyl)-N,N-bis(2-hydroxyethyl)acrylamide], the “Cell proliferation (CP), percent” value [1] was “relatively unimpressive” and the “ERα level, percent of vehicle control” value [2] was “relatively unimpressive”.

For `C[C@]12CC[C@@H]3c4ccc(O)cc4C[C@@H](CCCCCCCCC[S+]([O-])CCCC(F)(F)C(F)(F)F)[C@H]3[C@@H]1CC[C@@H]2O` (some centres unmarked) [Fulvestrant, fulvestrant, reference compound], the “ERα level, percent of vehicle control” value [2] was 20%.

With `CC/C(=C(\c1ccc(O)cc1)c1ccc(OCCN(C)C)cc1)c1ccccc1` [hydroxytamoxifen, 4-hydroxytamoxifen] the “effect on cellular ERα level (Western blot)” value (ERα levels) was “upregulate ERα levels”.

For `Oc1ccc(C(=C2C3CC4CC(C3)CC2C4)c2ccc(O)cc2)cc1` [parent bisphenolic adamantyl-core], the “binding affinity for ERα, fold higher than that of estradiol (E2)” value [3] is listed as “ca. 3 fold” and the Ki ([3]; read-out: Ki for ERα, corresponds to the affinity relative to E2) is listed as 0.07 nM.
